Activity calls are given as the source filed them. The rule behind the calls is not given here.
Experiments:
[1] = molecular target: T1, Calpain-1 catalytic subunit (Homo sapiens) (UniProt P07384); test: Inhibition of human erythrocytes calpain-1 using Suc-Leu-Tyr-AMC as substrate in presence of up to 10 mM glutathione by kinetic fluorescence assay
T1 sequence (whole entry): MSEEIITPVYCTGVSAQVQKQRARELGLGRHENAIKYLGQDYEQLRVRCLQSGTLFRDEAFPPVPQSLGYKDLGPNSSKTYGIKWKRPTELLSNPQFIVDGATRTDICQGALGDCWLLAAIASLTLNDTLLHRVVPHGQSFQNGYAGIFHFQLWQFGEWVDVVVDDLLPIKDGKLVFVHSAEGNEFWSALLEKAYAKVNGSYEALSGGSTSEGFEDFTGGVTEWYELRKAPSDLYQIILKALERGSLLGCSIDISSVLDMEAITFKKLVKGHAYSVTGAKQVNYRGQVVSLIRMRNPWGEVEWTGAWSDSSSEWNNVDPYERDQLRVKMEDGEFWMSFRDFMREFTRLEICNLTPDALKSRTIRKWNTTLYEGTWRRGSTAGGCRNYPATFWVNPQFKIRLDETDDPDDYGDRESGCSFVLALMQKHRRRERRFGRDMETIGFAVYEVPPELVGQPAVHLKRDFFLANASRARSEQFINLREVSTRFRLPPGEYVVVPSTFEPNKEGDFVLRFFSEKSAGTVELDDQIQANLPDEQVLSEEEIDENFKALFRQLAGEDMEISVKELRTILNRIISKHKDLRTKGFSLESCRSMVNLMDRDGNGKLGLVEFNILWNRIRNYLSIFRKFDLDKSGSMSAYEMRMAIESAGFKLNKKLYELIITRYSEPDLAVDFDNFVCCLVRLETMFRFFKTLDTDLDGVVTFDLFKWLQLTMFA

[2] = molecular target: T2, Calpain-1 catalytic subunit (Homo sapiens, UniProt P07384); test: Inhibition of human erythrocytes calpain-1 using Suc-Leu-Tyr-AMC as substrate by kinetic fluorescence assay; details: read-out: Ki
T2 sequence (P07384 whole entry): T1 sequence (whole entry)

[3] = molecular target: T3, Calpain-1 catalytic subunit (Rattus norvegicus, UniProt P97571); test: (§1) Inhibition of calpain-1 in rat hippocampal slices assessed as prevention of NMDA-induced spectrin cleavage preincubated for 30 mins followed by NMDA addition measured after 5 hrs by Western blot analysis
T3 sequence (P97571 whole entry): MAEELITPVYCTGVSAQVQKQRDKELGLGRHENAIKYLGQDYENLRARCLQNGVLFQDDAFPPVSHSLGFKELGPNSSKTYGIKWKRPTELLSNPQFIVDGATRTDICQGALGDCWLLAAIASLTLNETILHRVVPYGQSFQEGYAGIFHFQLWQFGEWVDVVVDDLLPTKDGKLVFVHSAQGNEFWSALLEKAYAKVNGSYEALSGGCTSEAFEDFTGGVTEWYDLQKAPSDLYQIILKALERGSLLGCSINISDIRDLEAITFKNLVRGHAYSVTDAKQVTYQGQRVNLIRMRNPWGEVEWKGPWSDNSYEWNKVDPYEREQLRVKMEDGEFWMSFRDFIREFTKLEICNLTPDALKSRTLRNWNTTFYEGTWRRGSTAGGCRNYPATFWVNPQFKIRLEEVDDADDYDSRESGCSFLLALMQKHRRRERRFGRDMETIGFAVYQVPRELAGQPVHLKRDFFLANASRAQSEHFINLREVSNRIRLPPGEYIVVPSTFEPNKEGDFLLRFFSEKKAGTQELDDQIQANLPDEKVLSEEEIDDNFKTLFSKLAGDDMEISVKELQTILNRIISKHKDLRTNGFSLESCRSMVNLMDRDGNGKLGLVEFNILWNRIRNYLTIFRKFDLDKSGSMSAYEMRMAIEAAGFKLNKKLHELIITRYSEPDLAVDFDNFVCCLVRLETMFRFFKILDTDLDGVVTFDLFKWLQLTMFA
Procedure, shortened: (§2)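 Organotypic rat hippocampal slice cultures kept 6–8 days in 2% serum medium; 30 min inhibitor pre-incubation, then 10 µM NMDA for 5 h at 34°C, 5% CO2. Slices lysed; 150/145 kDa spectrin breakdown products quantified by densitometric Western blot with anti-spectrin alpha chain antibody.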

[4] = molecular target: T4, Calpain-1 catalytic subunit (Rattus norvegicus) (UniProt P97571); test: as §1; procedure, shortened: as §2
T4 sequence (whole entry): T3 sequence (P97571 whole entry)

[5] = Drug level in monkey blood treated with [3H]-labeled N-(4-Amino-3,4-dioxo-1-phenylbutan-2-yl)-2-(3-(4-fluorophenyl)-1H-pyrazol-1-yl)nicotinamide assesseed as cytosolic carbonyl reductase-mediated compound formation; assay type: ADME, Macaca mulatta; details: rhesus monkey, cytosol
[6] = molecular target: T5, Carbonyl reductase [NADPH] 1 (Homo sapiens, UniProt P16152); test: Drug level in human blood treated with [3H]-labeled N-(4-Amino-3,4-dioxo-1-phenylbutan-2-yl)-2-(3-(4-fluorophenyl)-1H-pyrazol-1-yl)nicotinamide assesseed as cytosolic carbonyl reductase-mediated compound formation; assay type: ADME; details: cytosol
T5 sequence (P16152 whole entry): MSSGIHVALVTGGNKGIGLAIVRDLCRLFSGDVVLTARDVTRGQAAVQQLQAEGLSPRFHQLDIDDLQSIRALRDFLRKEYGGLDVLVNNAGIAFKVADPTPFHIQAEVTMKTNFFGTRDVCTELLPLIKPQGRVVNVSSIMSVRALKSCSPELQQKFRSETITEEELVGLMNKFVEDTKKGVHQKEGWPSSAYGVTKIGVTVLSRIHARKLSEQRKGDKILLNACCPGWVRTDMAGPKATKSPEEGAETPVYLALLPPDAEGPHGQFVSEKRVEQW

[7] = molecular target: T5, Carbonyl reductase [NADPH] 1; test: Drug level in human hepatocytes treated with [3H]-labeled N-(4-Amino-3,4-dioxo-1-phenylbutan-2-yl)-2-(3-(4-fluorophenyl)-1H-pyrazol-1-yl)nicotinamide assesseed as cytosolic carbonyl reductase-mediated compound formation; assay type: ADME, cell-based
[8] = Drug level in monkey hepatocytes treated with [3H]-labeled N-(4-Amino-3,4-dioxo-1-phenylbutan-2-yl)-2-(3-(4-fluorophenyl)-1H-pyrazol-1-yl)nicotinamide assesseed as cytosolic carbonyl reductase-mediated compound formation; assay type: ADME, cell-based, Macaca mulatta; details: rhesus monkey
[9] = Inhibition of human liver cathepsin L using Z-Phe-Arg-AMC as substrate by kinetic fluorescence assay
Cathepsin S = Cathepsin S (Homo sapiens, UniProt P25774); test: Inhibition of human cathepsin S expressed in Escherichia coli using Z-Val-Val-Arg-AMC as substrate by kinetic fluorescence assay
[10] = Selectivity ratio of Ki for human liver cathepsin B to Ki for human erythrocytes calpain-1
[11] = Thiol reactivity using recombinant human full length 13C-labeled La antigen (100 to 324 residues) expressed in Escherichia coli BL21(DE3) by ALARM NMR
Homo sapiens [12] = species on record: Homo sapiens; test: Selectivity ratio of Ki for recombinant human procathepsin K expressed in Escherichia coli to Ki for human erythrocytes calpain-1
Procedure, shortened: (§3)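 Ki ratios from kinetic fluorescence assays. Cathepsins B (0.25 nM), L (1 nM), K (3 nM) and S (0.5 nM) in MES buffer at pH 6.0. All at room temperature; Ki by Cheng-Prusoff.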

Homo sapiens [13] = species on record: Homo sapiens; test: Selectivity ratio of Ki for recombinant human cathepsin S expressed in Escherichia coli to Ki for human erythrocytes calpain-1; procedure, shortened: as §3
[14] = Selectivity ratio of Ki for human liver cathepsin L to Ki for human erythrocytes calpain-1
[15] = molecular target: T4, Calpain-1 catalytic subunit (Rattus norvegicus); test: Inhibition of calpain-1 in rat hippocampal slices assessed as prevention of amyloid beta(1-42) globulomer-induced synaptic deficits at 10 nM co-administered with amyloid beta(1-42) globulomer […] by Schaffer collateral analysis; details: in the assay text read “after 1 day” for “after 1 hr”
Procedure, shortened: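 Hippocampal slices from 9–10-day-old Wistar rats cultured 15–18 days; 82 nM Aβ1-42 globulomer added to medium 1 day before recording, with compound co-applied; vehicle-only group included. Slices moved to interface chamber perfused with aCSF ≥1 h before recording; input/output after Schaffer collateral stimulation; 2-way repeated-measures ANOVA, Holm-Sidak.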

Rattus norvegicus [16] = test: Neuroprotective activity in Fisher rat assessed as effect on rapid eye movement time at 10 mg/kg administered via oral gavage measured after 8 hrs at the beginning of 12 hr light period by EEG analysis relative to control; assay type: functional
Procedure, shortened: (§4)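 Male Fisher rats (250–330 g) fitted with frontal/occipital EEG electrodes under ketamine/pentobarbital. Dosed by gavage in Cremophor EL/Capmul PG8 (20:80) just before recording. EEG recorded for 8 h from the start of the light period, without food or water. Crossover design with alternate treatment one week later; each animal served as its own control. Results as % of vehicle.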

Rattus norvegicus [17] = test: Neuroprotective activity in Fisher rat assessed as effect on latency in rapid eye movement at 1 mg/kg administered via oral gavage measured for 8 hrs at the beginning of 12 hr light period by EEG analysis relative to control; assay type: functional; procedure, shortened: as §4
Rattus norvegicus [18] = test: Neuroprotective activity in Fisher rat assessed as effect on rapid eye movement sleep pattern administered via oral gavage measured after 8 hrs at the beginning of 12 hr light period by EEG analysis; assay type: functional; procedure, shortened: as §4
Rattus norvegicus [19] = test: Neuroprotective activity in Wistar rat assessed as protection against scopolamine-induced cognitive impairment at 1 to 3 mg/kg, sc administered prior to scopolamine induction measured after 24 hrs; assay type: functional, organism-based
Procedure, shortened: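 Scopolamine 0.1 mg/kg s.c., with test compound given s.c. beforehand in ethanol/PEG400/water (20:30:50). Single step-through passive avoidance training: 2 min habituation in the lit compartment, then a 0.5 mA, 2 s footshock on entering the dark side. Latency to enter the dark compartment measured 24 h later; n=14–47/group.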

Rattus norvegicus [20] = test: Neuroprotective activity in Fisher rat assessed as effect on rapid eye movement time at 3 mg/kg administered via oral gavage measured after 8 hrs at the beginning of 12 hr light period by EEG analysis relative to control; assay type: functional; procedure, shortened: as §4
[21] = molecular target: T4, Calpain-1 catalytic subunit (Rattus norvegicus); test: Inhibition of calpain-1 in rat hippocampal slices assessed as prevention of NMDA-induced tau cleavage preincubated for 30 mins followed by NMDA addition measured after 5 hrs by Western blot analysis
Procedure, shortened: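 Same slice protocol: rat hippocampal organotypic cultures, 30 min inhibitor pre-incubation, 10 µM NMDA for 5 h at 34°C, 5% CO2; lysates probed by densitometric Western blot for the 17 kDa tau cleavage fragment using anti-Tau 1 antibody.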

Rattus norvegicus [22] = test: Neuroprotective activity in sc dosed Sprague-Dawley rat assessed as increase in microdialysate acetylcholine levels in medial prefrontal cortex measured every 20 mins by HPLC analysis; assay type: functional, organism-based
Procedure, shortened: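 Male Sprague-Dawley rats (290–320 g) implanted with medial prefrontal cortex microdialysis probes. Perfusion with Ringer solution containing 1 µM neostigmine at 1.5 µL/min. Twenty-minute fractions collected, six before and six after 1, 3 or 10 mg/kg s.c. (ethanol/PEG400/water vehicle). Acetylcholine measured by HPLC with an enzyme reactor and electrochemical detection, expressed as % of baseline.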

Rattus norvegicus [23] = test: Neuroprotective activity in Fisher rat assessed as effect on latency in rapid eye movement at 3 mg/kg administered via oral gavage measured for 8 hrs at the beginning of 12 hr light period by EEG analysis relative to control; assay type: functional; procedure, shortened: as §4
Rattus norvegicus [24] = test: Neuroprotective activity in Fisher rat assessed as effect on latency in rapid eye movement at 10 mg/kg administered via oral gavage measured for 8 hrs at the beginning of 12 hr light period by EEG analysis relative to control; assay type: functional; procedure, shortened: as §4

Sequence of Cathepsin S (P25774 whole entry): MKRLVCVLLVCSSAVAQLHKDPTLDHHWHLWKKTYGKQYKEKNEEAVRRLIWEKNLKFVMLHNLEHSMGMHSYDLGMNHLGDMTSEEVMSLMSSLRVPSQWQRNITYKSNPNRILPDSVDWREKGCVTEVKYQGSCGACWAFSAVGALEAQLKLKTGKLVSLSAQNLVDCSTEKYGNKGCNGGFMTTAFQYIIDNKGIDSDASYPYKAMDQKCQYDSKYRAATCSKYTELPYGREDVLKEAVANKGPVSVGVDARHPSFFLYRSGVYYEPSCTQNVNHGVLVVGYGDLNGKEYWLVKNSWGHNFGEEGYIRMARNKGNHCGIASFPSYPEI

SMILES	inhibition [1]	Ki [2] [nM]	IC50 [3] [µM]	fIC50 [4] [nM]	Ki [9] [nM]	Ki (Cathepsin S) [µM]	Ratio Ki [10]	Thiol reactivity [11]	Ratio Ki (Homo sapiens [12])	Ratio Ki (Homo sapiens [13])	Ratio Ki [14]	further results
NC(=O)C(=O)C(Cc1ccccc1)NC(=O)c1cccnc1-n1ccc(-c2ccccc2)n1 (configuration not stated)	Active	18	0.971	39	–	–	–	–	–	–	–	–
NC(=O)C(O)C(Cc1ccccc1)NC(=O)c1cccnc1-n1ccc(-c2ccc(F)cc2)n1 (configuration not stated)	–	–	–	–	–	–	–	–	–	–	–	Drug metabolism [5]: Metabolite_Detected; Drug metabolism [6]: Metabolite_Detected; Drug metabolism [7]: Metabolite_Detected; Drug metabolism [8]: Metabolite_Detected
CCN(CC)Cc1ccc(-c2ccn(-c3ncccc3C(=O)NC(Cc3ccccc3)C(=O)C(N)=O)n2)cc1 (configuration not stated)	Active	100	> 10	–	–	–	<1	Metabolite not detected	< 1	69	3	–
NC(=O)C(=O)C(Cc1ccccc1)NC(=O)c1cccnc1-n1ccc(-c2ccc(F)cc2)n1 (configuration not stated)	Active	34	0.591	41	–	–	–	–	–	–	–	inhibition [15]: Active; Activity (Rattus norvegicus [16]): 125%; Activity (Rattus norvegicus [17]): 100%; Activity (Rattus norvegicus [18]): Dose-dependent effect; Activity (Rattus norvegicus [19]): Active; Activity (Rattus norvegicus [20]): 131%; fIC50 [21]: 46 nM; Activity (Rattus norvegicus [22]): Dose-dependent effect; Activity (Rattus norvegicus [23]): 99%; Activity (Rattus norvegicus [24]): 80%
CCN(CC)Cc1ccc(/C=C/c2ncccc2C(=O)NC(Cc2ccccc2)C(=O)C(N)=O)cc1 (configuration not stated)	–	109	–	–	204	> 10	–	–	–	–	–	–
NC(=O)C(=O)C(Cc1ccccc1)NC(=O)c1cccnc1N1CCN(c2ccccc2)CC1 (configuration not stated)	–	250	–	–	491	7.26	–	–	–	–	–	–
NC(=O)C(=O)C(Cc1ccccc1)NC(=O)c1cccnc1-n1cc2ccccc2n1 (configuration not stated)	Active	46	3.2	288	–	–	6	Metabolite not detected	6	51	124	–

Second part, led by results:

inhibition [1]	Ki [2] [nM]	IC50 [3] [µM]	fIC50 [4] [nM]	Ki [9] [nM]	Ki (Cathepsin S) [µM]	SMILES	Ratio Ki [10]	Thiol reactivity [11]	Ratio Ki (Homo sapiens [12])	Ratio Ki (Homo sapiens [13])	Ratio Ki [14]	further results
–	125	–	–	39	1.78	NC(=O)C(=O)C(Cc1ccccc1)NC(=O)c1cccnc1N1CCC(c2ccccc2)C1 (configuration not stated)	–	–	–	–	–	–
Active	40	5.18	155	–	–	NC(=O)C(=O)C(Cc1ccccc1)NC(=O)c1cccnc1-n1ccc(-c2cccc(C(F)(F)F)c2)n1 (configuration not stated)	17	Metabolite not detected	28	> 500	>300	–
